The results in this text go back to ChEMBL document CHEMBL1122921, “Stereoselective antitumor properties in the Lewis lung carcinoma model using bis(morpholinomethyl) derivatives of tricyclic bis(dioxopiperazines)” (1985).

The species entered for experiment [1] is Mus musculus. The experiment can be described thus: Number of 50-day survivors Out of 8 mice. The class given is functional. The method in brief: (§1)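 Female BDF1 mice (19–21 g), 8–9 per group. Lewis lung carcinoma implanted on day 0 and the leg amputated on day 9. From day 9, 160 mg/kg ip q2d×4, given as a suspension or solution in 0.9% NaCl. Mice dying and those killed on day 50 were autopsied for body weight, lung weight, metastases (<2 or >2 mm) and metastasis incidence. Median survival and ILS were recorded, with ≥25% ILS taken as activity.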

The species entered for experiment [2] is Mus musculus. The experiment can be described thus: Percent increase in life span was measured in mice. The class given is functional. The gist of the method:
(§2)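 Female BDF1 mice (19–21 g), 10 per group. Lewis lung carcinoma, 10^5 cells in 0.05 mL, implanted in the right hind leg on day 0, and the leg amputated on day 10. Dosing was 160 mg/kg ip in 0.9% NaCl made daily, either from -1 h on day 0 q2d×5 (preamputation) or from day 11 q2d×4 (postamputation). Survivors were killed and autopsied on day 50, and values were averaged over all 10 mice. ILS ≥25% is taken as activity.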

The species entered for experiment [3] is Mus musculus. The experiment can be described thus: Compound was tested against autopsying on day 50th metastasis( <2 mm size.) in mice. It is filed as functional. The method in brief:
as §1

The species entered for experiment [4] is Mus musculus. The experiment can be described thus: Number of mice with metastasis Out of 8 mice. The class given is functional. The method in brief: as §1
Experiment [5] is filed under the species Mus musculus. The experiment can be described thus: Average body weight of mice was determined. The class given is functional. The gist of the method:
as §1

The species entered for experiment [6] is Mus musculus. The experiment can be described thus: Compound was tested against autopsying on day 50th metastasis( >2 mm size.) in mice. It is filed as functional. The method in brief:
as §2

Experiment [7] is filed under the species Mus musculus. The experiment is described as follows: Average lung weight of mice was determined. It is filed as functional. The gist of the method:
as §2

The subject of experiment [8] is Mus musculus. The experiment can be described thus: Median survival time of 10 BDF1 mice was tested after administration of compound (Postamputation schedule 160 mg/kg).
The species entered for experiment [9] is Mus musculus. The experiment can be described thus: Number of 50-day survivors Out of 9 mice. It is filed as functional. The method in brief:
as §1

For experiment [10], the species on record is Mus musculus. The experiment can be described thus: Compound was tested against autopsying on day 50th metastasis( <2 mm size) in mice. The class given is functional. The method in brief: as §1
The species named for experiment [11] is Mus musculus. The experiment is described as follows: Compound was tested against autopsying on day 50th metastasis( >2 mm size) in mice. It is filed as functional. The method in brief:
(§3)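 Female BDF1 mice (19–21 g), 10 per group, were implanted with 10^5 Lewis lung cells in the right hind leg on day 0, with leg amputation on day 10. Dosing was 160 mg/kg ip, either from −1 h on day 0 q2d×5 or from day 11 q2d×4, in saline prepared daily. Survivors were killed on day 50, and lung metastases were counted by size. Values are averages over 10 mice, dying and killed.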

The species named for experiment [12] is Mus musculus. The experiment can be described thus: Number of mice with metastasis out of 9 mice tested. It is filed as functional. The method in brief: (§4)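 Female BDF1 mice (19–21 g) were implanted with Lewis lung carcinoma on day 0 and amputated on day 9. Dosing was 160 mg/kg ip from day 9, q2d×4, as a suspension or solution in 0.9% NaCl. Dying mice and mice killed on day 50 were autopsied to count metastases (<2 mm, >2 mm) and mice bearing metastases.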

The species entered for experiment [13] is Mus musculus. The experiment can be described thus: Number of mice with metastasis Out of 9 mice. It is filed as functional. The method in brief: as §1
In experiment [14] the test system is Mus musculus. The experiment is described as follows: Median survival time of 10 BDF1 mice was tested after administration of compound (Preamputation schedule 160 mg/kg). The class given is functional. The method in brief:
as §2

In experiment [15] the test system is Mus musculus. The experiment can be described thus: Median survival time of 10 BDF1 mice was tested for compound (Postamputation schedule 160 mg/kg). It is filed as functional. The method in brief: as §2
The species entered for experiment [16] is Mus musculus. The experiment is described as follows: (§5) Percent of mice without metastasis. The class given is functional.
The species named for experiment [17] is Mus musculus. The experiment can be described thus: Compound was tested against autopsying on day 50th metastasis( <1 mm size) in mice. It is filed as functional. The gist of the method:
as §3

The species entered for experiment [18] is Mus musculus. The experiment is described as follows: Average number of metastasis per mouse. The class given is functional. The method in brief:
(§6)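 Female BDF1 mice (19–21 g) implanted with Lewis lung carcinoma on day 0. The tumour-bearing leg was amputated on day 9 or 10. Dosing was 160 mg/kg ip q2d in 0.9% NaCl. Dying mice were autopsied, and survivors were killed and autopsied on day 50.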

The species entered for experiment [19] is Mus musculus. The experiment can be described thus: Average lung weight per mouse was determined. It is filed as functional. The method in brief:
as §6

The species named for experiment [20] is Mus musculus. The experiment can be described thus: Number of 50-day survivors out of 9 mice. It is filed as functional. The gist of the method:
as §1

Experiment [21] is filed under the species Mus musculus. The experiment is described as follows: compound was tested against autopsying on day 50th metastasis( <[…] mm size.) in mice. The class given is functional. The gist of the method:
as §4

The species named for experiment [22] is Mus musculus. The experiment can be described thus: compound was tested against autopsying on day 50th metastasis( >2 mm size.) in mice. It is filed as functional. The method in brief:
as §3

The species named for experiment [23] is Mus musculus. The experiment is described as follows: Number of 50-day survivors Out of 10 mice. The class given is functional. The gist of the method: as §2
For experiment [24], the species on record is Mus musculus. The experiment can be described thus: Number of 50-day survivors out of 10 mice; 2 mice died out of 6 with one metastasis each (5mm i.d.). The class given is functional.
The species entered for experiment [25] is Mus musculus. The experiment is described as follows: Compound was tested against autopsying on day 50th metastasis( 1-2 mm size) in mice. The class given is functional. The gist of the method: as §3
For experiment [26], the species on record is Mus musculus. The experiment can be described thus: compound was tested against autopsying on day 50th metastasis( 1-2 mm size.) in mice. It is filed as functional. The method in brief: as §3
Experiment [27] is filed under the species Mus musculus. The experiment can be described thus: compound was tested against autopsying on day 50th metastasis( <1 mm size.) in mice. The class given is functional. The gist of the method:
as §3

The species entered for experiment [28] is Mus musculus. The experiment can be described thus: Average lung weight per mouse. The class given is functional. The gist of the method: as §6
For experiment [29], the species on record is Mus musculus. The experiment is described as §5. The class given is functional. This is another data set of the same source.

Structures are written as SMILES. “And” between values parts separate entries of the source, which are not always exact repeats. Equal values may be shown once.

In turn, `O=C1CN2CCN3CC(=O)NC(=O)[C@H]3C2C(=O)N1` (stereo partly drawn) displayed a N/T in the experiment filed under Mus musculus [1] of 3. Also, the increase in lifespan (ILS) in the experiment filed under Mus musculus [2] was 34%. Besides, the “Average No. of metastasis” value in the experiment filed under Mus musculus [3] turned out to be 1%; in the experiment listed under Mus musculus [6], 14%. Also, in the experiment listed under Mus musculus [4], the M/T came to 5. Further, the Body weight in the experiment listed under Mus musculus [5] is 17.8 g. In addition, the Lung weight in the experiment listed under Mus musculus [7] was found to be 813 mg. In the experiment on Mus musculus [8], this compound had an MST of 45 days.

`O=C1CN2CCN3CC(=O)N(CN4CCOCC4)C(=O)[C@@H]3C2C(=O)N1CN1CCOCC1` (stereo partly drawn) returned a N/T in the experiment filed under Mus musculus [9] of 5. The compound also registered an increase in lifespan (ILS) in the experiment listed under Mus musculus [2] of over 49%. Moreover, the Average No. of metastasis in the experiment listed under Mus musculus [10] was 0 count; in the experiment filed under Mus musculus [11], 9 count. Also, in the experiment listed under Mus musculus [12], the M/T is on record as 4. Besides, in the experiment listed under Mus musculus [5], the Body weight was 19.4 g. Further, in the experiment listed under Mus musculus [7], the Lung weight was determined as 564 mg. Further, the MST in the experiment on Mus musculus [8] was over 50 days.

Turning to `O=C1CN2CCN3CC(=O)NC(=O)[C@@H]3C2C(=O)N1` (stereo partly drawn), the N/T in the experiment filed under Mus musculus [9] was 2. The compound further displayed an ILS in the experiment listed under Mus musculus [2] of 16%. The figures for the Average No. of metastasis in the experiment listed under Mus musculus [10] and in the experiment filed under Mus musculus [11] were 2 count and 13 count, respectively. The compound also had a M/T in the experiment listed under Mus musculus [13] of 7. The compound further came in with a Body weight in the experiment listed under Mus musculus [5] of 17.7 g. The same compound came in with a Lung weight in the experiment listed under Mus musculus [7] of 749 mg. This compound registered an MST with Mus musculus [8] of 39 days.

With `O=C1CN2CCN3CC(=O)N(CN4CCOCC4)C(=O)[C@H]3C2C(=O)N1CN1CCOCC1` (stereo in doubt; 3), the MST with Mus musculus [14] was 38.5 days; in the experiment with Mus musculus [15], 35 days. For the same compound, the N/T in the experiment filed under Mus musculus [9] and in the experiment listed under Mus musculus [20] was 5 in each case. Besides, the Mice in the experiment filed under Mus musculus [16] is 30% and 20%. The Average No. of metastasis in the experiment filed under Mus musculus [17] is 0.2 count; in the experiment filed under Mus musculus [18], 15 and 13.8. The Lung weight in the experiment filed under Mus musculus [19] is 754 mg and 752 mg.

`O=C1CN2CCN3CC(=O)N(CN4CCOCC4)C(=O)[C@H]3C2C(=O)N1CN1CCOCC1` (stereo in doubt; form 1) registered an MST in the experiment with Mus musculus [14] of 39 days. In the experiment filed under Mus musculus [9], this compound yielded a N/T of 7. Moreover, the Average No. of metastasis in the experiment listed under Mus musculus [21] was 0 count; in the experiment filed under Mus musculus [22] it was 3 count. For the same compound, the M/T in the experiment listed under Mus musculus [12] came to 1. For the same compound, the Body weight in the experiment filed under Mus musculus [5] stood at 19.9 g. Moreover, the Lung weight in the experiment filed under Mus musculus [7] worked out at 369 mg.

As for `O=C1CN2CCN3CC(=O)N(CN4CCOCC4)C(=O)[C@H]3C2C(=O)N1CN1CCOCC1` (stereo in doubt; form 2), the MST in the experiment on Mus musculus [14] was 39 days. Also, the N/T in the experiment filed under Mus musculus [23] was determined as 4; in the experiment filed under Mus musculus [24], 6. For the same compound, the Mice in the experiment filed under Mus musculus [16] and in the experiment filed under Mus musculus [29] was 40% throughout. Also, the Average No. of metastasis was found to be 3.5 count in the experiment listed under Mus musculus [25]; 1 count in the experiment listed under Mus musculus [17]; 8.3 count in the experiment filed under Mus musculus [11]; 2.6 count in the experiment listed under Mus musculus [26]; 0.3 count in the experiment filed under Mus musculus [27]; 4.8 count in the experiment filed under Mus musculus [22]. Besides, the “Average No. of metastasis” value in the experiment filed under Mus musculus [18] was 12.8 and 7.7. For the same compound, the Lung weight in the experiment listed under Mus musculus [19] was 641 mg; in the experiment filed under Mus musculus [28] it was 538 mg.

By ILS is commonly meant the gain in survival time of treated over control animals, in per cent. A high value points to a large benefit in survival.
